From ChEMBL document CHEMBL4477178, “Biflorin, Isolated from the Flower Buds of Syzygium aromaticum L., Suppresses LPS-Induced Inflammatory Mediators via STAT1 Inactivation in Macrophages and Protects Mice from Endotoxin Shock” (J Nat Prod, 2016)
Calls of active or inactive are those of the source. The rule behind the calls is not given here.

Assays:
RAW264.7 [1] = experiment: Antiinflammatory activity in mouse RAW264.7 cells assessed as inhibition of LPS-induced IL-6 production at 60 uM preincubated for 1 hr followed by LPS challenge for 24 hrs by ELISA method; assay type: functional
Summary of the method: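 RAW 264.7 cells in DMEM with 10% FBS, plated at 2 × 10^5 cells/mL and incubated overnight. Pretreated with compound (15, 30 or 60 μM) for 1 h, then LPS 10 ng/mL for 24 h. PGE2 measured by competitive colorimetric ELISA, TNF-α and IL-6 by ELISA, in diluted medium. NS-398 3 μM as positive control for PGE2. Mean ± SD, three independent experiments; IC50 given for PGE2.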

Peritoneal macrophage = experiment: Antiinflammatory activity in C57BL/6 mouse peritoneal macrophages assessed as inhibition of LPS-induced nitric oxide production at 60 uM preincubated for 1 hr followed by LPS challenge for 48 hrs by Griess assay; assay type: functional; conditions: C57BL/6, Peritoneal macrophage
Summary of the method: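 Thioglycolate-elicited C57BL/6 mouse peritoneal macrophages, plated at 5 × 10^5 cells/mL and incubated overnight. Compound given at 15, 30 or 60 μM for 1 h, then LPS 10 μg/mL. Medium mixed 1:1 with Griess reagent for 10 min at room temperature, absorbance read at 540 nm, nitrite quantified against a NaNO2 standard. L-NIL 20 μM as positive control; three independent experiments.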

RAW264.7 [2] = experiment: Antiinflammatory activity in mouse RAW264.7 cells assessed as inhibition of LPS-induced nitric oxide production preincubated for 1 hr followed by LPS challenge for 24 hrs by Griess assay; assay type: functional, cell-based
Summary of the method: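 RAW 264.7 cells plated at 2 × 10^5 cells/mL and incubated overnight. Compound given at 15, 30 or 60 μM for 1 h, then LPS 10 ng/mL for 24 h. Nitrite in the medium measured by Griess reagent (10 min, room temperature, A540) against a NaNO2 standard. L-NIL 20 μM as positive control; IC50 derived; three independent experiments.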

RAW264.7 [3] = experiment: Cytotoxicity against mouse RAW264.7 cells assessed as cell viability at 60 uM after 24 hrs by MTT assay in presence of LPS; assay type: cell-based; conditions: raw264.7, 24 h
Summary of the method: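 RAW 264.7 seeded at 1 × 10^5 cells/mL, grown overnight, exposed 24 h with or without LPS; MTT (5 mg/mL stock in PBS) added 4 h at 37 °C, formazan dissolved in DMSO, absorbance at 540 nm.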

[4] = biological target: Transcription factor Jun (Mus musculus) (UniProt P05627); experiment: Inhibition of LPS-induced AP-1 activity in mouse RAW264.7 cells at 15 to 60 uM preincubated for 1 hr followed by LPS challenge for 12 hrs by luciferase reporter gene assay; assay type: cell-based
Chain of Transcription factor Jun (Mus musculus) (P05627 whole entry): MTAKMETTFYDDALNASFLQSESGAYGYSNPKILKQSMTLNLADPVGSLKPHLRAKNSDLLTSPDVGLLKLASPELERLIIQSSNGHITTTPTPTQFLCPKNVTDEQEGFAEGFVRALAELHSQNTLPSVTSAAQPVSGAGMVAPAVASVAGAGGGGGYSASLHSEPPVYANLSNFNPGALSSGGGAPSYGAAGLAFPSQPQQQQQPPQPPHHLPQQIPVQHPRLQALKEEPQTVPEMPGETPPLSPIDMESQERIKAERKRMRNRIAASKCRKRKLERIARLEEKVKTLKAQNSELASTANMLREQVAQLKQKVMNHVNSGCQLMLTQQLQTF

[5] = biological target: Signal transducer and activator of transcription 3 (Mus musculus) (UniProt P42227); experiment: Inhibition of LPS-induced STAT3 phosphorylation at Y705 in mouse RAW264.7 cells at 15 to 60 uM preincubated for 1 hr followed by LPS challenge for 120 mins by Western blot analysis; assay type: cell-based
Chain of Signal transducer and activator of transcription 3 (Mus musculus) (P42227 whole entry): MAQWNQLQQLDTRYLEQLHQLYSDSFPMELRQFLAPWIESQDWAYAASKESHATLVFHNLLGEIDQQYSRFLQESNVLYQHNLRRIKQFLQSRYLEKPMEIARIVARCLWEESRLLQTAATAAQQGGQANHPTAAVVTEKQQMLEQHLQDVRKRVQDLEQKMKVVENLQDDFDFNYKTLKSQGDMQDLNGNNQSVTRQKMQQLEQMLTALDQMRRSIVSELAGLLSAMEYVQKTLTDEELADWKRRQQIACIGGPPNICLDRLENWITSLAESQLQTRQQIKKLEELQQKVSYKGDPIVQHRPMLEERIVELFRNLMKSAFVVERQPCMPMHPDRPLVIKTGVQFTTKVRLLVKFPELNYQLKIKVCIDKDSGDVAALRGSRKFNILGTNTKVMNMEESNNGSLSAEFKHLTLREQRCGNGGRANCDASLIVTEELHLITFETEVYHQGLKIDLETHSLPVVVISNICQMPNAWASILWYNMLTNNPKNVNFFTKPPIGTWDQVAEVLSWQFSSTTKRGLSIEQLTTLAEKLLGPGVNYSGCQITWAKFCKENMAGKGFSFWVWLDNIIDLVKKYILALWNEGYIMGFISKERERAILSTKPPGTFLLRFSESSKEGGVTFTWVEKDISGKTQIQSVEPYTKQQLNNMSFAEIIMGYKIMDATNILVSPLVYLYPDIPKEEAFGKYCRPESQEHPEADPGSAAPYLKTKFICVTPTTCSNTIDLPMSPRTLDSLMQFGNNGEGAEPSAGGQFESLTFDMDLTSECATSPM
Summary of the method: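 RAW 264.7 pretreated 1 h at 15, 30 or 60 μM, then LPS 10 ng/mL: 120 min for p-STAT1 Y701, 15 min for p-STAT1 S727, 120 min for p-STAT3 Y705. Western blot with phospho-specific and total STAT1/STAT3 antibodies, β-actin control; three independent experiments.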

[6] = biological target: MAP kinase p38 (Mus musculus) (UniProt P47811+O08911+Q9WUI1+Q9Z1B7); experiment: Inhibition of LPS-induced p38 MAPK phosphorylation in mouse RAW264.7 cells preincubated for 1 hr followed by LPS challenge for 30 mins by Western blot analysis; assay type: cell-based
Summary of the method: (§1)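 RAW 264.7 pretreated 1 h at 15, 30 or 60 μM, then LPS 10 ng/mL for 30 min. Lysates Western-blotted for p-p38, p38, p-JNK, JNK, p-ERK, ERK with β-actin control; ECL, densitometry. Three independent experiments.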

[7] = biological target: Mitogen-activated protein kinase 1 and 3 (ERK2 and ERK1) (Mus musculus) (UniProt P63085+Q63844); experiment: Inhibition of LPS-induced ERK1/2 phosphorylation in mouse RAW264.7 cells at 15 to 60 uM preincubated for 1 hr followed by LPS challenge for 30 mins by Western blot analysis; assay type: cell-based; summary of the method: as §1
Chain of Mitogen-activated protein kinase 1 and 3 (ERK2 and ERK1) (Mus musculus) (P63085 whole entry, looked up): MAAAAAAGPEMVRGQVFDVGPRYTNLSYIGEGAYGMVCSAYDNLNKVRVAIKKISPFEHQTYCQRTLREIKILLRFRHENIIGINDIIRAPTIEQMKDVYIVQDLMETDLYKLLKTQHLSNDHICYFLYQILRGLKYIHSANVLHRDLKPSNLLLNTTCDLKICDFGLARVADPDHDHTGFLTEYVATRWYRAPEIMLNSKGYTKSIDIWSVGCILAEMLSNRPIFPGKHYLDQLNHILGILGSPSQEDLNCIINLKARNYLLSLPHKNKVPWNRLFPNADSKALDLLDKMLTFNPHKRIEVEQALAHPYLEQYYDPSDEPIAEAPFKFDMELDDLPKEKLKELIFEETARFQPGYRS
Chain of Mitogen-activated protein kinase 1 and 3 (ERK2 and ERK1) (Mus musculus) (Q63844 whole entry, looked up): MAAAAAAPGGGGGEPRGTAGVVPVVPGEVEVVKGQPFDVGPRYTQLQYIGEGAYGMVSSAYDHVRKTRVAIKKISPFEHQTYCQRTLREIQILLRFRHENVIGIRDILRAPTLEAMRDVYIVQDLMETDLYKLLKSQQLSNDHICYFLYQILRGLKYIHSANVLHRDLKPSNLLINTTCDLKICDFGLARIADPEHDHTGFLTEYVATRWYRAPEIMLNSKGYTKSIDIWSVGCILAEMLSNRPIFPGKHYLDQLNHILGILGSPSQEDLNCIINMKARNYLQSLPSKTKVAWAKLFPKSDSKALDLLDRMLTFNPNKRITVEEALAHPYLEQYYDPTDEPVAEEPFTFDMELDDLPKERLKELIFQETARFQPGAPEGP

RAW264.7 [8] = experiment: Inhibition of LPS-induced JNK phosphorylation in mouse RAW264.7 cells at 15 to 60 uM preincubated for 1 hr followed by LPS challenge for 30 mins by Western blot analysis; assay type: cell-based; summary of the method: as §1
Mus musculus = experiment: Inhibition of LPS-induced TNF-alpha mRNA expression in C57BL/6 mouse liver at 10 mg/kg, ip pretreated for 1 hr followed by LPS challenge for 6 hrs by qRT-PCR method; assay type: functional, organism-based
Summary of the method: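 Male C57BL/6 mice given 10 mg/kg i.p. or vehicle 1 h before LPS (Salmonella enterica, 25 mg/kg i.p.); liver collected 6 h after LPS, frozen at −80 °C. Liver mRNA by SYBR qRT-PCR normalized to β-actin; protein by Western blot for p-STAT1 (Y701, S727). Eight mice per group; mean ± SD.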

Rattus norvegicus = experiment: Antiinflammatory activity in Sprague-Dawley rat assessed as inhibition of croton oil-induced ear edema at 10 mg/kg, ip administered 1 hr before croton oil challenge measured after 3 hrs by hematoxylin and eosin staining based assay; assay type: functional, organism-based
Summary of the method: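 SD male rats dosed i.p. (10 mg/kg) 1 h before topical croton oil (5% in acetone) on inner right ear; left ear got acetone only. At 3 h rats sacrificed, 6 mm ear punches taken, fixed in 4% paraformaldehyde overnight, paraffin-embedded, H&E-stained for edema and inflammatory cell infiltrate; seven animals per group.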

In the case of `Cc1cc(=O)c2c(O)c([C@@H]3O[C@H](CO)[C@@H](O)[C@H](O)[C@H]3O)c(O)cc2o1` [BIFLORIN], the inhibition at 60 µM (RAW264.7 [1]) is reported as 51.3%, the inhibition at 60 µM (Peritoneal macrophage) is reported as 55.9% and the IC50 (RAW264.7 [2]) is reported as 51.7 µM. The Activity (RAW264.7 [3]) was “Non-Toxic”, the inhibition [4] was “inactive” and the inhibition [5] was “Active”. The inhibition [6] was “Dose-dependent effect”, the inhibition [7] was “inactive” and the inhibition (RAW264.7 [8]) was “inactive”. The inhibition (Mus musculus) was “Active” and the inhibition (Rattus norvegicus) was “Active”.
